Experimental data as given in article PMC6943944 (Journal of medicinal chemistry, 2019).
Values after ≈ are worked out from the molar mass of the structure shown.

What was measured:
[1] = Biodistribution of 67Ga complexes in naive mice; assay type: in vivo; settings: naive female CBJ mice (n = 3), intravenous, 0.8–1.2 MBq, 1 h p.i.
Outline: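 Naive female CBJ mice (8–10 weeks) received 0.8–1.2 MBq of 67Ga complex via tail-vein catheter. The complex was formed from 67GaCl3 (derived from 67Ga-citrate) and ligand in HEPES at pH 7.4, with labelling checked by radio-HPLC. A 67Ga-citrate group was also dosed. At 1 h p.i. mice were killed, organs harvested and gamma-counted (% ID/g), and urine metabolites analysed by radio-HPLC.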

E. coli AN193 = assay: MIC assay in E. coli AN193; assay type: cell-based, Escherichia coli; settings: E. coli AN193 carrying a mutation of the FhuA gene; compared with wt E. coli K12
S. aureus RN4220 = assay: Growth inhibition; assay type: cell-based, Staphylococcus aureus; settings: for MIC90: Staphylococcus aureus, RN4220, 18 h, read-out: MIC90 S. aureus RN4220
E. coli K12 [2] = assay: MIC assay in E. coli K12 in iron-deficient; assay type: cell-based; settings: Escherichia coli, K12, 18 h, read-out: MIC90 (+DP)
E. coli K12 [3] = assay: Challenge MIC assay in E. coli with 100-fold excess Fe-siderophore; assay type: cell-based, Escherichia coli; settings: for MIC90: Escherichia coli, K12, 18 h, read-out: MIC90 (+DP, +100× Fe siderophore)
P. aeruginosa PA01 = assay: Growth inhibition; assay type: cell-based, Pseudomonas aeruginosa; settings: for MIC90: Pseudomonas aeruginosa, PA01, 18 h, read-out: MIC90 P. aeruginosa PA01
Outline: (§1)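 Broth microdilution in cation-adjusted Mueller–Hinton II broth made iron-deficient with 2,2′-bipyridine. Test compound stock was 0.3 mM in sterile water, with concentration verified by ICP-OES/UV–vis. Serial dilutions gave a final range of 0.3 × 10−4 to 1.56 × 10−12 M, with diluted inoculum added. Ciprofloxacin served as comparator. Incubation was 18 h at 37 °C with absorbance read. MIC was the lowest concentration giving ≥90% growth inhibition relative to negative-control wells.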

K. pneumoniae CRE-11 = assay: Growth inhibition; assay type: cell-based, Klebsiella pneumoniae; settings: for MIC90: Klebsiella pneumoniae, CRE11, 18 h, read-out: MIC90 K. pneumoniae CRE-11
Outline: as §1

[4] = cited from earlier work

Compound	growth inhibitory activity in E. coli AN193 (in words) (E. coli AN193)	MIC90 (S. aureus RN4220) [µM]	MIC90 (E. coli K12 [2]) [µM]	MIC90 (E. coli K12 [3]) [µM]	MIC90 (P. aeruginosa PA01) [µM]	MIC90 (K. pneumoniae CRE-11) [µM]	other results
O=C([O-])CC(O)(CC(=O)[O-])C(=O)[O-].[67Ga+3] [^67Ga-citrate]							clearance route from biodistribution (in words) [1]: predominantly renal clearance
CC(=O)N(O)CCCCCNC(=O)CCC(=O)N(O)CCCCCNC(=O)CCC(=O)N(O)CCCCCNC(=O)CCC(=O)N1CCN(c2cc3c(cc2F)c(=O)c(C(=O)O)cn3C2CC2)CC1 [apo D1, 7-{4-[4-(5-{N-4-[5-(N-4-{5-[N-Acetyl-(hydroxyamino)]pentylamino}−4-oxobutyry(hydroxyamino))pentyl-amino]-4-oxobutyryl(hydroxyamino)}pentylamino)-4-oxobutyryl]-1-piperazinyl}−1-cyclopropyl-6-fluoro-4-oxo-1H-quinoline-3-carboxylic Acid]	retain comparable MIC values						
CC(=O)N(O)CCCC(N)C(=O)NC(CCCN(O)C(C)=O)C(=O)NC(CCCN(O)C(C)=O)C(=O)NCCC(=O)N1CCN(c2cc3c(cc2F)c(=O)c(C(=O)O)cn3C2CC2)CC1 (centres unmarked) [apo D2, 7-[4-(3-{5-[N-Acetyl(hydroxyamino)]-2-{5-[N-acetyl(hydroxyamino)]-2-{5-[N-acetyl(hydroxyamino)]-2-aminovalerylamino}-valerylamino}valerylamino}propionyl)-1-piperazinyl]-1-cyclopropyl-6-fluoro-4-oxo-1H-quinoline-3-carboxylic Acid]	completely muted	15 (≈ 13.8 µg/mL)	0.23 (≈ 0.211 µg/mL)	> 100	7.5 (≈ 6.89 µg/mL)	> 100	
O=C(O)c1cn(C2CC2)c2cc(N3CCNCC3)c(F)cc2c1=O [ciprofloxacin]		1.9 (≈ 0.63 µg/mL)	0.2 (≈ 0.0663 µg/mL)	0.23 (≈ 0.0762 µg/mL)	0.94 (≈ 0.311 µg/mL)	3.12 (≈ 1.03 µg/mL)	impact of 100× Fe–DFO or 100× Fe–LDFC on potency (in words) (E. coli K12 [3]; E. coli, challenge MIC assay): no impact
CC(=O)N(O)CCCCCNC(=O)CCC(=O)N(O)CCCCCNC(=O)CCC(=O)N(O)CCCCCN [desferrioxamine (DFO), desferrioxamine]							log Ka of the gallium complex [4]: 28.65
albomycin [Fe-D3 (albomycin)]	completely muted						MIC90 S. aureus RN4220 (S. aureus RN4220; wild-type S. aureus RN4220, iron-limiting conditions, 37 °C, 18 h): 0.94 µM; MIC90 P. aeruginosa PA01 (P. aeruginosa PA01; wild-type P. aeruginosa PA01, iron-limiting conditions, 37 °C, 18 h): >30 µM; MIC90 K. pneumoniae CRE-11 (K. pneumoniae CRE-11; carbapenem resistant K. pneumoniae CRE-11, iron-limiting conditions, 37 °C, 18 h): 0.00023 μM; growth inhibitory activity in K. pneumoniae (in words) (K. pneumoniae CRE-11; carbapenem resistant K. pneumoniae, iron-limiting conditions): exceptional potency
